Published values collected from several papers.
Compare with care: the assays were run in different laboratories.
Target: Serine/threonine-protein kinase 10 (STK10, Homo sapiens, UniProt O94804)

| SMILES | test | setting | remaining binding |
| --- | --- | --- | --- |
| CC1=C(C#N)[C@@H](c2ccc3[nH]nc(C)c3c2)C(C#N)=C(c2ccc(Cl)cc2)N1 | cell-free assay, competition with immobilised ligand | 1 µM | 100% |
| Nc1ncc2c(n1)-c1c([nH]c3ccc(C#CC4CC4)cc13)CCCC2 | binding, competition with immobilised ligand | 1 µM | 99% |
| CN(C)c1nccc(-c2cnn3ncccc23)n1 | binding | 1 µM | 100% |
| O=C(c1ccc(Nc2ncc(Cl)c(-c3cc4ccccc4s3)n2)cc1)N1CCC(N2CCCC2)CC1 | binding, competition with immobilised ligand | 1 µM | 43% |
| CCCOc1ccc([C@H]2[C@H](C(=O)O)[C@@H](c3ccc4c(c3)OCO4)CN2CC(=O)Nc2c(CC)cccc2CC)cc1 | cell-free assay, competition with immobilised ligand | 1 µM | 97% |
| c1cncc(-c2cccc(Nc3nccc(NC4CCCCC4)n3)c2)c1 | binding, competition with immobilised ligand | 10 µM | 38% |
| O=C(Nc1c[nH]nc1C(=O)NC1CCNCC1)c1cc(F)cc(F)c1 | binding, competition with immobilised ligand | 1 µM | 100% |
| C[C@@H]1CCN(c2nccc(-c3cnn4ncccc34)n2)C1 | binding | 1 µM | 98% |
| CN(C(=O)c1ccccc1)c1cc(N(C)c2ccc3c(c2)CCc2ccc(C(=O)NCCN4CCOCC4)cc2C3=O)ccc1F | cell-free assay, competition with immobilised ligand | 1 µM | 100% |
| O=C(c1ccc(Nc2nccc(-c3cc4ccccc4s3)n2)cc1)N1CCC(N2CCCC2)CC1 | binding, competition with immobilised ligand | 1 µM | 58% |
| N[C@H]1CCN(c2nccc(-c3cnn4ncccc34)n2)C1 | binding | 1 µM | 98% |
| Cn1cc(Cl)c2c(Oc3c(F)cc(Nc4cc(Cl)nc(N)n4)cc3F)ccnc21 | cell-free assay, competition with immobilised ligand | 0.1 µM | 100% |
| COc1ccnn2ncc(-c3ccnc(N(C)C)n3)c12 | binding | 1 µM | 95% |
| CS(=O)(=O)c1cc(C2(NC(=O)c3cncc4c3cnn4-c3ccc(F)cc3)CC2)ccn1 | cell-free assay, competition with immobilised ligand | 1 µM | 99% |
| CN(C)c1ncc(F)c(-c2cnn3ncccc23)n1 | binding | 1 µM | 42% |
| COc1cnc(Nc2cccc(S(N)(=O)=O)c2)nc1N1CCN(c2ccccc2)C(=O)C1 | binding, competition with immobilised ligand | 1 µM | 100% |
| O=C(c1ccc(Nc2ncc(Cl)c(-c3ccc(Cl)s3)n2)cc1)N1CCC(N2CCCC2)CC1 | binding, competition with immobilised ligand | 1 µM | 28% |
| CC(=O)N1CCC(c2ccc(C(=O)NC3=NCCN3)cc2C(F)(F)F)CC1 | cell-free assay, competition with immobilised ligand | 1 µM | 100% |
| c1cnn2ncc(-c3ccnc(N4CCC45COC5)n3)c2c1 | binding | 1 µM | 91% |
| COc1ncc2cc3ccccc3nc2c1C#N | cell-free assay, competition with immobilised ligand | 5 µM | 100% |
